Assay results as given in ChEMBL document CHEMBL1123619, “Isothiourea derivatives of 6-phenyl-2,3,5,6-tetrahydroimidazo[2,1-b]thiazole with broad-spectrum anthelmintic activity” (J Med Chem, 1987).

Assays:
Ovis aries [1] = test: Antihelmethic activity expressed as the percentage of worms eliminated in the feces in sheep abomasum at peroral dose of 30 mg/kg against Haemonchus contortus; type: functional; conditions: route oral
Outline: (§1)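 Sheep given a single dose, oral or subcutaneous. Total daily feces collected for 4 days after treatment and examined for expelled worms. Necropsy at day 7 after dosing; lungs, liver and gastrointestinal tract removed and remaining worms identified. Activity calculated by comparing worms passed in feces with those remaining at autopsy. Single animals per test unless otherwise indicated.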

Ovis aries [2] = test: Antihelmethic activity expressed as the percentage of worms eliminated in the feces in sheep large bowel at peroral dose of 15 mg/kg against Lungworm Dictyocaulus filaria.; type: functional; conditions: route oral; outline: as §1
Ovis aries [3] = test: Antihelmethic activity expressed as the percentage of worms eliminated in the feces in sheep large bowel at peroral dose of 30 mg/kg against Trichuris ovis.; type: functional; conditions: route oral; outline: as §1
Ovis aries [4] = test: Anthelmintic activity against adult liver fluke (Fasciola hepatica) in sheep, after peroral administration of 20 mg/kg was determined; type: functional; conditions: route oral
Outline: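 Sheep dosed with a single oral dose. Fecal fluke egg output monitored after treatment. Animals necropsied only if the fecal egg count fell. Postmortem Fasciola hepatica burdens compared with untreated control sheep (mean of 10 controls). Single animals per test unless otherwise indicated, with group size given in parentheses. I denotes no effect on fecal fluke egg output.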

Mus musculus [5] = test: Nematocidal against Nematospiroides dubius in mouse was determined at 25 mg/kg peroral dose of compound; type: functional; conditions: route oral
Outline: (§2)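 Seven-week-old female LACA mice infected orally with 100 N. dubius L3 larvae; single gavage dose given at day 10 of infection, groups of four mice; necropsy 4 days later; percent activity from worm burdens of treated versus untreated groups.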

Mus musculus [6] = test: Nematocidal activity against Nematospiroides dubius induced necropsy in mouse, after oral administration of 12.5 mg/kg of the compound; type: functional
Outline: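 Female LACA mice (7 weeks) infected orally with 100 N. dubius L3 larvae; single oral dose as solution in PEG 400 on infection day 10, four mice per group; necropsied 4 days later; percent activity by comparing treated and untreated worm burdens.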

Felis catus = test: Antihelmethic activity expressed as the percentage of worms eliminated in the feces in cat tapeworm at peroral dose of 30 mg/kg; worms expelled and no futher segments appeared in the feces for the duration of the test; type: functional, organism-based; parameters: dose 30 mg/kg
Ovis aries [7] = test: Antihelmethic activity expressed as the percentage of worms eliminated in the feces in sheep small intestine at peroral dose of 15 mg/kg against Strongyloides papillosus; type: functional; conditions: route oral; outline: as §1
Ovis aries [8] = test: Antihelmethic activity expressed as the percentage of worms eliminated in the feces in sheep […] at subcuteneous dose of 30 mg/kg against Liver fluke Fasciola hepatica.; type: functional
Ovis aries [9] = test: Antihelmethic activity expressed as the percentage of worms eliminated in the feces in sheep abomasum at peroral dose of 15 mg/kg against Trichostrongylus axei; type: functional; conditions: route oral; outline: as §1
Ovis aries [10] = test: Antihelmethic activity expressed as the percentage of worms eliminated in the feces in sheep […] at peroral dose of 15 mg/kg against Liver fluke Fasciola hepatica.; type: functional; conditions: route oral
Mus musculus [11] = test: Nematocidal activity against Nematospiroides dubius induced necropsy in mouse, after oral administration of 25 mg/kg of the compound; type: functional; outline: as §2
Ovis aries [12] = test: Antihelmethic activity expressed as the percentage of worms eliminated in the feces in sheep small intestine at subcuteneous dose of 30 mg/kg against Nematodirus species; type: functional; outline: as §1
Ovis aries [13] = species on record: Ovis aries; test: Antihelmethic activity expressed as the percentage of worms eliminated in the feces in sheep species.; type: functional
Outline: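 Sheep; total daily faeces collected for 4 days after treatment and searched for expelled worms; necropsy 7 days post-dose with lungs, liver and GI tract examined and worms identified; activity from worms passed in faeces versus worms remaining in host at autopsy.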

Ovis aries [14] = test: Antihelmethic activity expressed as the percentage of worms eliminated in the feces in sheep large bowl at peroral dose of 15 mg/kg against chabertia ovina.; type: functional; conditions: route oral; outline: as §1
Ovis aries [15] = test: Antihelmethic activity expressed as the percentage of worms eliminated in the feces in sheep abomasum at subcuteneous dose of 30 mg/kg against Trichostrongylus axei; type: functional; outline: as §1

CS/C(=N\c1cccc(C2CN3CCSC3=N2)c1)Nc1ccc(C#N)cc1 (stereo unspecified)
Activity (Ovis aries [1]): 100% | Activity (Ovis aries [2]): 100% | Activity (Ovis aries [3]): 100% | Activity (Ovis aries [4]): 89% | Activity (Mus musculus [5]): 68 | Activity (Mus musculus [6]): 28% | Activity (Felis catus): no toxic symptoms | Activity (Ovis aries [7]): 100% | Activity (Ovis aries [8]): 100% | Activity (Ovis aries [9]): 92% | Activity (Ovis aries [10]): 100% | Activity (Mus musculus [11]): 68% | Activity (Ovis aries [12]): 100% | Activity (Ovis aries [13]): 100% | Activity (Ovis aries [14]): 99% | Activity (Ovis aries [15]): 100%
